Apaf1 inhib – inhibitors of human Apaf-1 apoptosome, primary screen, biochemical, DEVD-Rh110 fluorescence, uHTS; inhibition, % at 20 µM; AID 489030, 2010; Apoptotic protease-activating factor 1 (Homo sapiens), O14727; reconstituted apoptosome caspase-3 activity; 330,000 tested, 0.71% active; active = inhibition of at least 40% at 20 µM;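 note: plate controls were DMSO wells for no effect and DEVD-CHO caspase inhibitor wells for full effect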
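Material: reconstituted apoptosome with Apaf-1, cytochrome c, caspase-9, procaspase-3, dATP. Technique: Rh110 fluorescence intensity. Buffer or medium: pH 7.5 Hepes buffer with CHAPS, BSA, DTT. Times: 30 min plus 50 min, RT.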
MEKK2mut PB1 HTS – MEK5 binding signal on mutant MEKK2 PB1, primary screen, biochemical, multiplex bead flow cytometry, Alexa488-MEK5. 290,000 tested, 0.35% active. AID 1530, 2009. Alexa488-MEK5 binding to MEKK2 mutant. percent response, % at 10 µM; in the data active = percent response above about 24%, passing the limit was not always enough
MEKK3 PB1 HTS – modulators of MEKK3-MEK5 PB1 binding, primary screen, biochemical, wildtype MEKK3, multiplex bead flow cytometry, Alexa488-MEK5; 290,000 tested, 1.4% active; bead-based flow cytometry, Alexa488-MEK5 binding to MEKK3; actives lie on both sides; 0 = blocked by unlabeled MEK5, 100 = vehicle; binding response (% of control), % at 10 µM;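 active = binding response more than 3 SD above or below the average of its plate-row segment, actives on both sides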;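 note: Alexa488 bead fluorescence after subtracting the streptavidin-only scavenger bead signal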
Target sequence (Q99759 whole entry, looked up): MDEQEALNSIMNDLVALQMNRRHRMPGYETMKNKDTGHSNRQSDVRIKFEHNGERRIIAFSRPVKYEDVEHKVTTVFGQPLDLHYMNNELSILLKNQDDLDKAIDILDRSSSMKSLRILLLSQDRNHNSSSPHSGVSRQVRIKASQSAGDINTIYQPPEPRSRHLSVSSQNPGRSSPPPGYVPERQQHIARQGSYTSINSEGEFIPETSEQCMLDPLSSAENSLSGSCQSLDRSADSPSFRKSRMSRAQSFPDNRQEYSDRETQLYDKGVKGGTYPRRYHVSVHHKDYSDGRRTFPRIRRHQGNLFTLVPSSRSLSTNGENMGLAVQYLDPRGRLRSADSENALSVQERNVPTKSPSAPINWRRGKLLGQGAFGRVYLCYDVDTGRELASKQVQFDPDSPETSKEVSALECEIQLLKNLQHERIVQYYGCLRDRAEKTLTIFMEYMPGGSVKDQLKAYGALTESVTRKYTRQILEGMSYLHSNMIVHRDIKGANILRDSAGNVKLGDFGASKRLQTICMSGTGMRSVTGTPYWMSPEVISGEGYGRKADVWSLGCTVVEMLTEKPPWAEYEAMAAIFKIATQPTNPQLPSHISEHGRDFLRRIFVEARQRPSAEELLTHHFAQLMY
UBC13 inh – UBC13 polyubiquitin chain formation inhibitors, primary screen, biochemical, TR-FRET, uHTS | Ubiquitin-conjugating enzyme E2 N (Homo sapiens), P61088 | inhibition, % at 20 µM | 330,000 tested, 0.47% active | AID 485273, 2010; in the data active = inhibition above about 45%, passing the limit was not always enough
MEKK2 WT-MEK5 – modulators of MEK5 binding to wildtype MEKK2, primary screen, biochemical, multiplex bead flow cytometry, Alexa488-MEK5; Mitogen-activated protein kinase kinase kinase 2 (Homo sapiens), Q9Y2U5; Alexa488-MEK5 binding to MEKK2 WT; actives lie on both sides; 290,000 tested, 1.1% active; binding response (% of control), % at 10 µM; in the data active = binding response below about 67% or above about 130%
PREPL inh – PREPL enzyme inhibitors, primary screen, biochemical, fluorescence polarization; Prolyl endopeptidase-like (Homo sapiens), Q4J6C6; recombinant PREPL, fluorescence polarization activity-based probe; inhibition, % at 5.96 µM; 320,000 tested, 0.68% active; AID 2751, 2010;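 note: 0% = enzyme with DMSO and 100% = wells lacking enzyme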
PREPL inh cf – human PREPL enzyme inhibitors, confirmation, biochemical, fluorescence polarization. shares compounds with PREPL inh. recombinant PREPL, fluorescence polarization activity probe. inhibition, % at 5.96 µM. 2,000 tested, 67% active. AID 2803, 2010;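 note: 0% = protein with DMSO and 100% = wells lacking protein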
The depositor's hits bear a star. Hits are enriched below; roughly 3.1% of the tested compounds scored in any of these assays. Cut-off read from the data, not from the text of the source, unless noted: active = inhibition above about 43%; inactive = the rest.

O=C(NCCC(=O)N1CCN(c2ccc(F)cc2)CC1)c1ccco1 was read as Apaf1 inhib -3.2 and UBC13 inh -2.9.
CC(=O)N1CCC(=NNc2nc3ccccc3[nH]2)CC1 was read as Apaf1 inhib 15.1, MEKK2mut PB1 HTS -1.0, MEKK3 PB1 HTS 103.0, UBC13 inh -3.9, MEKK2 WT-MEK5 99.0, PREPL inh 54.2* and PREPL inh cf 6.2.
O=C(COc1ccccc1)NNc1c2ccccc2nc2ccccc12 was read as Apaf1 inhib 22.9, MEKK2mut PB1 HTS 4.0, MEKK3 PB1 HTS 102.0, UBC13 inh -71.1, MEKK2 WT-MEK5 100.0, PREPL inh 45.5* and PREPL inh cf 39.4.
Screening CC1CCC(N2CCN(S(=O)(=O)Cc3ccccc3)CC2)CC1 (centres undefined) returned Apaf1 inhib -4.0, MEKK2mut PB1 HTS -1.0, MEKK3 PB1 HTS 104.0, UBC13 inh 5.3, MEKK2 WT-MEK5 105.0 and PREPL inh -0.2.
O=C(CSc1nc2ccc(NC(=O)c3ccccc3C(=O)O)cc2s1)Nc1ccc(F)c([N+](=O)[O-])c1 was read as Apaf1 inhib 14.5, MEKK2mut PB1 HTS -7.0, MEKK3 PB1 HTS 101.0, UBC13 inh -9.5, MEKK2 WT-MEK5 94.0, PREPL inh 50.9* and PREPL inh cf 14.2.
N#CCCN(CCC#N)C(=O)C1c2ccccc2Oc2ccccc21 was read as Apaf1 inhib -7.0, MEKK2mut PB1 HTS 2.0, MEKK3 PB1 HTS 107.0, UBC13 inh 1.4, MEKK2 WT-MEK5 108.0, PREPL inh 81.5* and PREPL inh cf 4.5.
`CCOC(=O)c1cccc(NC2c3ccccc3C(=O)N2Cc2ccco2)c1` (centres undefined) gave Apaf1 inhib 11.1, MEKK2mut PB1 HTS 11.0, MEKK3 PB1 HTS 100.0, UBC13 inh 11.3, MEKK2 WT-MEK5 99.0 and PREPL inh 15.3.
`Cc1ccccc1-c1ccc(Nc2ccc(N3CCOCC3)cc2)nn1` gave Apaf1 inhib 4.7, MEKK2mut PB1 HTS 4.0, MEKK3 PB1 HTS 82.0, UBC13 inh -7.2, MEKK2 WT-MEK5 96.0, PREPL inh 58.9* and PREPL inh cf 52.7*.
`CN(C)CCCn1c(N)c(C#N)c2nc3ccccc3nc21` gave Apaf1 inhib 10.0, MEKK2mut PB1 HTS -9.0, MEKK3 PB1 HTS 99.0, UBC13 inh -22.4, MEKK2 WT-MEK5 100.0 and PREPL inh 10.3.
Screening CN1CCN(C(=O)C2=C[C@@H](c3ccc(C(F)(F)F)cc3)C[C@@H](OCCCCO)O2)CC1 returned Apaf1 inhib 0.7, MEKK2mut PB1 HTS 4.0, MEKK3 PB1 HTS 104.0, UBC13 inh 2.7, MEKK2 WT-MEK5 102.0, PREPL inh 45.4* and PREPL inh cf 53.7*.
For Cc1nnc(NC(=O)CCC(=O)N2CCN(S(=O)(=O)c3cc([N+](=O)[O-])ccc3C)CC2)s1 the results were Apaf1 inhib 4.1, UBC13 inh -1.8 and PREPL inh 7.8.
O=C(Cn1cnc2ccccc21)N/N=C/c1cccc([N+](=O)[O-])c1 was read as Apaf1 inhib 4.0, MEKK2mut PB1 HTS 10.0, MEKK3 PB1 HTS 106.0, UBC13 inh 4.6, MEKK2 WT-MEK5 112.0 and PREPL inh -0.2.
O=C(Nc1n[nH]c(=S)s1)c1ccc2ccccc2c1 was read as Apaf1 inhib 4.3, MEKK2mut PB1 HTS -8.0, MEKK3 PB1 HTS 96.0, UBC13 inh -14.7, MEKK2 WT-MEK5 92.0 and PREPL inh 8.6.
`COc1ccc(NC(=O)C2CCC(N3C(=O)C4C5C=CC(C5)C4C3=O)CC2)cc1` (centres undefined) gave Apaf1 inhib -2.5, MEKK2mut PB1 HTS 2.0, MEKK3 PB1 HTS 107.0, UBC13 inh 3.8, MEKK2 WT-MEK5 108.0 and PREPL inh 0.3.
O=C(CN1CCOCC1)Nc1cccc(C(=O)Nc2cccc(C(F)(F)F)c2)c1 was read as Apaf1 inhib 15.0, MEKK2mut PB1 HTS 4.0, MEKK3 PB1 HTS 106.0, UBC13 inh -2.6, MEKK2 WT-MEK5 115.0 and PREPL inh 8.3.
For C#CCOCCOCCOCCNc1nc(N2CCOCC2)nc(N2CCN(C(=O)CCCCCCCCCCNC(=O)[C@@H](CCC(=O)O)n3cc(CCCCCN)nn3)CC2)n1 the results were Apaf1 inhib -10.8, UBC13 inh 6.9 and PREPL inh -3.2.
For O=C(CC1Nc2ccccc2NC1=O)Nc1cc(Cl)cc(Cl)c1 (centres undefined) the results were Apaf1 inhib 24.2, MEKK2mut PB1 HTS -3.0, MEKK3 PB1 HTS 100.0, UBC13 inh 1.0, MEKK2 WT-MEK5 90.0 and PREPL inh 0.3.
Cc1nc(C)n(CC(O)COc2ccc3c(c2)CCC3)n1 (centres undefined) was read as Apaf1 inhib -21.3, MEKK2mut PB1 HTS 1.0, MEKK3 PB1 HTS 96.0, UBC13 inh 2.8, MEKK2 WT-MEK5 101.0 and PREPL inh -2.2.
For N=c1c(C(=O)NCc2ccc(F)cc2)cc2c(=O)n3ccccc3nc2n1Cc1cccnc1 the results were Apaf1 inhib -5.0, MEKK2mut PB1 HTS 4.0, MEKK3 PB1 HTS 102.0, UBC13 inh 0.0, MEKK2 WT-MEK5 99.0, PREPL inh 44.5* and PREPL inh cf 41.7.
`CS(=O)(=O)c1cccc(C(=O)Nc2cccc(S(=O)(=O)N3CCCC3)c2)c1` gave Apaf1 inhib 2.3 and UBC13 inh 0.0.
COc1cc2c(cc1NC(=O)CCC(=O)O)oc1ccccc12 was read as Apaf1 inhib -1.0, MEKK2mut PB1 HTS 0.0, MEKK3 PB1 HTS 101.0, UBC13 inh -7.1, MEKK2 WT-MEK5 106.0 and PREPL inh 0.8.
For CNC(=S)N1N=C(c2ccc(C)cc2)CC1c1ccc(N(C)C)cc1 (centres undefined) the results were Apaf1 inhib 21.7, MEKK2mut PB1 HTS -1.0, MEKK3 PB1 HTS 109.0, UBC13 inh 18.5, MEKK2 WT-MEK5 104.0, PREPL inh 50.7* and PREPL inh cf 57.4*.
Screening COc1ccc(-c2cc(-c3nnc(COC(=O)C4CC4)o3)c3ccccc3n2)cc1OC returned Apaf1 inhib 20.3, MEKK2mut PB1 HTS 1.0, MEKK3 PB1 HTS 113.0, UBC13 inh 21.9, MEKK2 WT-MEK5 96.0 and PREPL inh 2.1.
O=C(CNC(=O)c1ccco1)NCC(c1ccco1)N1CCCCC1 (centres undefined) was read as Apaf1 inhib 13.7, UBC13 inh 10.5, PREPL inh 73.2* and PREPL inh cf 12.5.
Cc1nc2ccc(NC(=O)N3CCCCC3)cc2nc1C was read as Apaf1 inhib -2.2, MEKK2mut PB1 HTS 2.0, MEKK3 PB1 HTS 104.0, UBC13 inh 2.1, MEKK2 WT-MEK5 109.0 and PREPL inh 1.8.

From PubChem BioAssay
